# From PubChem
# RORA act = RORA (human) activation; P35398; CHO-K1 Gal4-RORA LBD luciferase reporter, luminescence; percent increase over mock-subtracted basal signal; activation, % at 10 µM; 65,000 compounds, 1.5% hits; AID 560;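 active = activation above the mean of all tested compounds plus 3 SD, cut at about 49% in these data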
# M1 antag = antagonists of rat M1 muscarinic receptor; P08482; CHO-M1 cells, Fluo-4 calcium, ACh EC80 antagonist mode; active compounds read low; B-score at 10 µM; 64,000 compounds, 3.4% hits; AID 628;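 active = calcium fluorescence response, raw or row-and-column corrected B-score, differing from the plate sample mean either way at a set confidence level, mostly lower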
# M1 ag = agonists of M1 muscarinic receptor; CHO-M1 cells, Fluo-4 calcium fluorescence, agonist mode; active compounds read high; B-score at 10 µM; 64,000 compounds, 3% hits; AID 626;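 active = fluorescence rise, raw or as B-score row- and column-corrected plate score, outside the 99.7% band of its plate's samples, either direction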
# Htt clearance = mutant huntingtin protein clearance; HeLa Exon1htt(103Q)mCFP, aggregate imaging; zero = plate's median compound well; AID 853; inhibition, % at 1.5 µM; 47,000 compounds, 0.42% hits;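 active = inhibition of aggregate fluorescence above about 70%, also judged a hit by eye on the cell image, limit read from the data, passing the limit was not always enough; inconclusive = no rule stated for this call; inactive = not judged a hit on image review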;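 also: cells exposed to compound for three days before fixation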
# D1 mod = allosterically modulates the human D1 dopamine receptor; HEK293 D1, CRE-luciferase, dopamine EC30 potentiation; actives deviate in either direction; B-score at 10 µM; 58,000 compounds, 5.9% hits;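 active = luminescence count or its row- and column-corrected plate score outside the 99.7% band of the plate's sample wells, on either side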
# SF-1 act = SF-1 (human) activation | CHO-K1 Gal4-SF-1 LBD luciferase reporter; % increase over DMSO SF-1-specific signal | activation, % at 10 µM | 65,000 compounds, 1.9% hits;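 active = activation above the mean activation of all tested compounds plus 3 SD, cut at about 50% in these data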
# Target sequence (Q13285 whole entry, looked up, the tested form may be a part): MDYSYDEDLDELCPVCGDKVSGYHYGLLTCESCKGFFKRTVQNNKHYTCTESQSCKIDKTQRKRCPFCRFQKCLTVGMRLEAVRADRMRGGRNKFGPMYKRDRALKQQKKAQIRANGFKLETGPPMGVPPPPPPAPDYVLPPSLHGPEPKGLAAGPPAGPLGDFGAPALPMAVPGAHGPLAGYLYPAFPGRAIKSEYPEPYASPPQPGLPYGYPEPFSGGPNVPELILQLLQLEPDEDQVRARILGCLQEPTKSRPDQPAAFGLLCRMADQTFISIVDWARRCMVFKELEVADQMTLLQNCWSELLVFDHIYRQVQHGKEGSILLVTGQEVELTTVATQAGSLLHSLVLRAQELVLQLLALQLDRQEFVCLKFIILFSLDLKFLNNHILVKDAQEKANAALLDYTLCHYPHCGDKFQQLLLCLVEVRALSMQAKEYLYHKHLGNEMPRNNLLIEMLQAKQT
#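 Assay system: CHO-K1 cells co-transfected with Gal4 DBD–human SF-1 LBD, 5xGal4 luciferase reporter; doses: 10 µM only; incubation: 20 h compound exposure at 37 °C after 1 h cell settling; signal: luciferase light emission; evaluation: percent activation versus DMSO; repeats: one test per compound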
# M1 antag confirm = M1 muscarinic receptor (rat) antagonism, confirmed; shares compounds with M1 antag; calcium response (max-min fluorescence) at 10 µM; CHO-M1 cells, Fluo-4 calcium, ACh EC80 antagonism; active compounds read low; 1,700 compounds, 43% hits;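 active = calcium response below the same-plate mean of wells given acetylcholine alone at its 80%-effect dose, minus 3 SD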
# mGluR4 antag = selectivity test for M1 antagonists: human mGluR4 receptor. shares compounds with M1 antag. CHO-mGluR4 calcium flux, Fluo-4 fluorescence, glutamate EC80; active compounds read low. fluorescence response (max-min) at 10 µM. 1,700 compounds, 0.9% hits. AID 678;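 active = fluorescence response below the plate's average for near-maximal glutamate wells, less 3 SD of those wells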;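 also: raw unnormalized fluorescence span taken in the window right after glutamate addition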
# D1 mod confirm = D1 receptor (human) allosteric modulation, confirmed; shares compounds with D1 mod; HEK293 D1 CRE-luciferase, dopamine EC30 potentiation; active compounds read high; luminescence at 10 µM; 2,200 compounds, 88% hits; AID 642;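 active = luminescence in either of two replicates above the same-plate mean plus 3 SD of the low-dose dopamine control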
# D1 ag no DA = activates D1 CRE-luciferase signal without dopamine present. shares compounds with D1 mod. HEK293 D1 CRE-luciferase, luminescence, no dopamine; active compounds read high. luminescence at 10 µM. 1,900 compounds, 0.8% hits. AID 646; in the data active = luminescence above about 3900
# Isoprot counter = counter-screen for D1 modulators: isoproterenol response in HEK293 cells. calls only at 10 µM. AID 647. shares compounds with D1 mod. HEK293 D1 CRE-luciferase, isoproterenol EC30 counter-screen. 2,200 compounds, 63% hits;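 active = luminescence in either replicate above plate mean of wells with a partly effective reference agonist dose plus 3 SD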;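 also: isoproterenol raises cAMP through native beta-adrenoceptor Gs so signal bypasses D1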
# Numbers stand for hits; 0 = inactive; ? = inconclusive; - = no result given; + = active, no number. An excerpt weighted towards active compounds, which were near 11% of everything screened.
SMILES,RORA act,M1 antag,M1 ag,Htt clearance,D1 mod,SF-1 act,M1 antag confirm,mGluR4 antag,others
CC(=NCc1ccc(F)cc1)c1c(O)n(C)c(=O)n(C)c1=O,0,0,0,0,-,0,-,-,
COc1ccccc1N1C(=O)NC(=O)C2(Cc3cc(C)ccc3N(C)C2)C1=O (stereo not drawn),0,0,0,-,0,0,-,-,
Clc1cccc(C2NCCc3[nH]cnc32)c1 (stereo not drawn),-,-,-,0,-,-,-,-,
CCCCn1c(O)c(C(CC)=NCCN2CCCCC2)c(=O)[nH]c1=O,0,0,0,0,0,0,-,-,
CN1C(=O)C(Cc2cccc3ccccc23)C(=O)N(C)C1=O,0,0,0,?,0,0,-,-,
O=C(COc1ccccc1)N1CCN(C2CCCC2)CC1,0,0,0,-,0,0,-,-,
CCOc1cc2[nH]c(=S)n(CCCC(=O)N3CCC4(CC3)OCCO4)c(=O)c2cc1OCC,0,0,0,0,0,0,-,-,
COc1cccc(-c2cc(C(F)(F)F)n3nc(C(=O)N4CCC5(CC4)OCCO5)cc3n2)c1,0,0,0,0,2.4,0,-,-,D1 mod confirm=9588;Isoprot counter=0
CCOC(=O)C1CCN(C(C)C(=O)c2c(C)[nH]c3cc(C)ccc23)CC1 (stereo not drawn),0,-4.3,0,-,0,0,445,0,
CCC(=NCc1ccco1)c1c(O)[nH]c(=O)[nH]c1=O,0,0,0,0,8.6,0,-,-,D1 mod confirm=16800;Isoprot counter=+
C[N+]1(C)[C@@H]2CC[C@H]1CC(OC(=O)C(CO)c1ccccc1)C2 (stereo partly drawn),0,-17,0,-,0,0,12,0,
COC(=O)N(c1ccccc1)P1(=S)OCCO1,0,0,0,-,5.3,0,-,-,D1 mod confirm=11592;D1 ag no DA=0;Isoprot counter=+
CN1CCN(CCC(C#N)(c2ccccc2)c2ccccc2)CC1,0,-17,0,-,-,0,16,0,
CCOC(=O)C(NC(C)=O)C(OC(C)=O)c1cccc(N(CCCl)CCCl)c1 (stereo not drawn),-,-,-,0,-,-,-,-,
O=C1C2CCN(CC2)[C@@H]1Cc1ccc2ccccc2c1O,0,-4.6,0,0,0,0,92,0,
CCOC(=O)C1(c2ccccc2)CCN(Cc2cccc(C(=O)O)c2)CC1,0,-3.8,0,0,0,0,0,0,
CCCCCn1c(=O)c(C(=O)Nc2ccncc2)c(O)c2ccccc21,0,0,0,-,0,0,-,-,
NCCc1ccc(O)cc1,0,0,0,-,5.1,0,-,-,D1 mod confirm=7676;D1 ag no DA=17832;Isoprot counter=+
COC1=CC(=O)OC(/C=C/c2ccccc2)C1 (stereo not drawn),0,0,0,-,0,0,-,-,
CN1C(=O)N(C)C(=O)C(CCc2ccncc2)(Cc2ccc3c(c2)OCO3)C1=O,0,0,0,-,0,0,-,-,
COc1cc(CN2CCN(C(=O)COc3ccccc3)CC2)cc(OC)c1OC,0,0,0,-,0,0,-,-,
CCN(CC)CCCN=Cc1c(O)n(-c2ccccc2F)c(=O)[nH]c1=O,0,-2.3,0,-,0,0,0,0,
CCOC(=O)N(c1ccccc1)P1(=S)OCC(C)O1 (stereo not drawn),0,-,-,0,-,0,-,-,
O=c1[nH]c2ccccc2c(=O)n1-c1cccc(Cl)c1,0,0,0,0,9.2,0,-,-,D1 mod confirm=10464;D1 ag no DA=0;Isoprot counter=+
CCC(=NCc1ccc2c(c1)OCO2)c1c(O)n(C2CCCCC2)c(=O)[nH]c1=O,0,0,0,0,0,0,-,-,
SMILES,RORA act,M1 antag,M1 ag,Htt clearance,D1 mod,SF-1 act,M1 antag confirm,mGluR4 antag,others
CC1(C)CN=C(Nc2ccc(F)c(F)c2)S1,0,0,0,0,12,0,-,-,D1 mod confirm=25280;D1 ag no DA=0;Isoprot counter=+
CC1CN=C(Nc2ccccc2)S1 (stereo not drawn),0,0,0,0,-,0,-,-,
CCC(C)OC(=O)c1c(N)n(Cc2cccs2)c2nc3ccccc3nc12 (stereo not drawn),-,-,-,0,-,-,-,-,
CCCCOCCCn1c(N)c(C(=O)OC(C)COC)c2nc3ccccc3nc21 (stereo not drawn),0,0,0,-,6.7,0,-,-,D1 mod confirm=11516;D1 ag no DA=0;Isoprot counter=+
CN1C2CCC1CC(OC(=O)c1ccc(Cl)cc1)C2 (stereo not drawn),0,-19,0,-,0,0,61,0,
CCOC(=O)C1=C(C)N(C)C2(C)CC1c1ccccc1O2 (stereo not drawn),0,-2.4,0,-,0,0,0,0,
O/N=C1/C(=C\c2ccccc2)N2CCC1CC2,0,0,0,0,0,0,-,-,
CCCCCCN=C(C)c1c(O)n(CCCC)c(=O)[nH]c1=O,0,0,0,0,0,0,-,-,
CCC(C)NC(=O)c1c(N)n(CCCOC)c2nc3ccccc3nc12 (stereo not drawn),0,0,0,0,5.1,0,-,-,D1 mod confirm=9844;D1 ag no DA=0;Isoprot counter=+
CC1CCC(NCCc2ccc3c(c2)OCO3)CC1 (stereo not drawn),0,-5.2,0,0,0,0,199,0,
CCN(CC)CCCN=Cc1c(O)n(-c2cccc(C)c2C)c(=O)[nH]c1=O,0,0,0,-,0,0,-,-,
CC(=O)c1c(C)[nH]c(C(=O)N2CCC3(CC2)OCCO3)c1C,0,0,0,0,0,0,-,-,
O=C(CCCOc1ccc(Cl)cc1Cl)N1CCC2(CC1)OCCO2,0,0,0,0,6.6,0,-,-,D1 mod confirm=8848;D1 ag no DA=0;Isoprot counter=+
COCCCn1c(N)c(C(=O)OC(C)COC)c2nc3ccccc3nc21 (stereo not drawn),0,0,0,-,5.6,0,-,-,D1 mod confirm=8820;D1 ag no DA=0;Isoprot counter=0
O=C1NC(=O)C(CCc2ccncc2)(C2CCCCC2)C(=O)N1,0,-4.6,0,-,0,0,550,0,
CC1CN=C(Nc2ccc(N(C)C)cc2)S1 (stereo not drawn),0,-2.1,0,0,0,0,0,0,
O=C(COc1ccc2ccccc2c1)N1CCN(C2CCN(Cc3ccccc3)CC2)CC1,0,-2.4,0,-,0,0,0,0,
CCOC(=O)N(c1ccccc1)P1(=S)OCCO1,0,0,0,0,7.4,0,-,-,D1 mod confirm=19704;D1 ag no DA=0;Isoprot counter=+
CCCCCCn1c(=O)c(C(=O)Nc2c(C)n(C)n(-c3ccccc3)c2=O)c(O)c2ccccc21,0,-8,0,-,0,0,167,0,
COc1cccc(-c2nc(CS(=O)CC(=O)N3CCC4(CC3)OCCO4)c(C)o2)c1 (stereo not drawn),0,0,0,0,0,0,-,-,
